In ChEMBL document CHEMBL4680111, “Target Validation and Identification of Novel Boronate Inhibitors of the Plasmodium falciparum Proteasome” (J Med Chem, 2018):
Activity calls are given as the source filed them. The calls are words filed in the database; no cut-off is given here.

Key:
Plasmodium falciparum [1] = assay: Inhibition of Plasmodium falciparum 20S proteasome beta 2 subunit trypsin-like activity using fluorogenic peptide Ac-WLR-AMC as substrate in presence of PA28alpha at 0.8 uM measured over 5 hrs by fluorescence microplate reader assay
Plasmodium falciparum [2] = assay: Inhibition of Plasmodium falciparum 20S proteasome beta 1 subunit caspase-like activity using fluorogenic peptide Ac-nLPnLD-AMC as substrate in presence of PA28alpha at 0.8 uM measured over 5 hrs by fluorescence microplate reader assay
Plasmodium falciparum [3] = assay: Inhibition of Plasmodium falciparum 20S proteasome beta 5 subunit chymotrypsin-like activity using fluorogenic peptide Ac-WLA-AMC as substrate in presence of PA28alpha at 0.8 uM measured over 5 hrs by fluorescence microplate reader assay
[4] = target: T1, Proteasome subunit beta type-8 (Homo sapiens) (UniProt P28062); assay: Inhibition of human 20S immunoproteasome beta 5 subunit assessed as inhibition of BMV037 probe labeling at 1 to 10 uM incubated for 1 hr by SDS-PAGE analysis; conditions: dose 1-10 µM
T1 sequence (whole entry): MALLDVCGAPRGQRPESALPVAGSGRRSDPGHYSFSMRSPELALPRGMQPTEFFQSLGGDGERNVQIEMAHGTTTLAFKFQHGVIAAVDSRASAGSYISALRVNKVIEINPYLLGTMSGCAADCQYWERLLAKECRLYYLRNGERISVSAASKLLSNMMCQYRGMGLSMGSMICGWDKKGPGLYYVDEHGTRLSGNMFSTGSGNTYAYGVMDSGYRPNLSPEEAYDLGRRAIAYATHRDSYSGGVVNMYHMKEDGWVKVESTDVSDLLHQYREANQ
Outline: (§1)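 Purified human immuno-20S (20 nM) was incubated with compound at 37°C for 1 h, then labelled with 10 µM BMV037 at 37°C for 2 h. Samples were run on 4-12% Bis-Tris gel with MES buffer, and active subunits were visualised by Cy5 fluorescence.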

[5] = tested on: Plasmodium falciparum 3D7; assay: Inhibition of 20S proteasome beta 5 subunit from bortezomib resistant Plasmodium falciparum 3D7 trophozoite infected erythrocytes assessed as inhibition of BMV037 probe labeling at 1 to 10 uM incubated for 1 hr by SDS-PAGE analysis; conditions: dose 1-10 µM
Plasmodium falciparum [6] = assay: Antiplasmodial activity against sorbitol synchronized ring stage bortezomib-resistant Plasmodium falciparum 3D7 clone B2a assessed as reduction in parasitemia incubated for 72 hrs by Syto-61 staining dye based flow cytometry analysis; format: functional; conditions: read-out: LD50 (the source's name)
Outline: (§2)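 Sorbitol-treated ring-stage parasites in O+ human erythrocytes were incubated with compound for 72 h, and viability was read in the second cycle. Read-out was Syto-61 (2 µM) flow cytometry of parasitemia, normalized to untreated and 2 µM DHA-killed controls. Mean ± SEM of three independent experiments.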

[7] = Inhibition of Plasmodium falciparum 20S proteasome beta 2 subunit trypsin-like activity using fluorogenic peptide Ac-WLR-AMC as substrate in presence of PA28alpha incubated for 1 to 2 hrs by fluorescence microplate reader assay
Plasmodium falciparum [8] = assay: Antiplasmodial activity against sorbitol synchronized ring stage bortezomib-resistant Plasmodium falciparum 3D7 clone B1a assessed as reduction in parasitemia incubated for 72 hrs by Syto-61 staining dye based flow cytometry analysis; format: functional; conditions: read-out: LD50 (the source's name); outline: as §2
[9] = target: T2, Proteasome component C5 (Homo sapiens) (UniProt P20618); assay: Inhibition of human 20S constitutive proteasome beta 1 subunit assessed as inhibition of BMV037 probe labeling at 1 to 10 uM incubated for 1 hr by SDS-PAGE analysis; conditions: dose 1-10 µM
T2 sequence (whole entry): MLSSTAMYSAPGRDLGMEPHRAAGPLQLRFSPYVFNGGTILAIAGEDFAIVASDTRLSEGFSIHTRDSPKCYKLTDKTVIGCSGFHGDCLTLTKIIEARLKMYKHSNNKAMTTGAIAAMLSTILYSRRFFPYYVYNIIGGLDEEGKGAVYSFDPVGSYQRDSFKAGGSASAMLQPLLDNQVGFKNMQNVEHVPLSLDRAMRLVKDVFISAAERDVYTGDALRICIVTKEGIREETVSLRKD
Outline: (§3)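 Purified human constitutive 20S (20 nM) was treated with compound at 37°C for 1 h, then labelled with 10 µM BMV037 at 37°C for 2 h. Samples were run on 10% Bis-Tris gel with MOPS buffer, and active subunits were detected by Cy5 fluorescence scan.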

Plasmodium falciparum [10] = assay: Antiplasmodial activity against DHA-resistant and sorbitol synchronized ring stage forms of Plasmodium falciparum Cam3.II^R539T expressing K13 mutant assessed as reduction in parasitemia incubated for 3 hrs by pulse exposure based Syto-61 staining dye based flow cytometry analysis; format: functional; conditions: read-out: LD50 (the source's name)
Outline: (§4)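 Tightly synchronized early-ring parasites (1-3 h post-invasion) exposed to compound for 3 h, then viability assessed in the next cycle. Cells stained with 2 µM Syto-61 and parasitemia read by flow cytometry, normalized to untreated and kill controls (2 µM DHA, 48-72 h). Mean ± SEM of three independent experiments.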

[11] = tested on: Plasmodium falciparum 3D7; assay: Inhibition of 20S proteasome beta 1 subunit from bortezomib resistant Plasmodium falciparum 3D7 trophozoite infected erythrocytes assessed as inhibition of BMV037 probe labeling at 1 to 10 uM incubated for 1 hr by SDS-PAGE analysis; conditions: dose 1-10 µM
[12] = Inhibition of Plasmodium falciparum 20S proteasome beta 5 subunit chymotrypsin-like activity using fluorogenic peptide Ac-WLA-AMC as substrate in presence of PA28alpha incubated for 1 to 2 hrs by fluorescence microplate reader assay
[13] = target: T3, Proteasome subunit beta type-9 (Homo sapiens) (UniProt P28065); assay: Inhibition of human 20S immunoproteasome beta 1 subunit assessed as inhibition of BMV037 probe labeling at 1 to 10 uM incubated for 1 hr by SDS-PAGE analysis; conditions: dose 1-10 µM; outline: as §1
T3 sequence (whole entry): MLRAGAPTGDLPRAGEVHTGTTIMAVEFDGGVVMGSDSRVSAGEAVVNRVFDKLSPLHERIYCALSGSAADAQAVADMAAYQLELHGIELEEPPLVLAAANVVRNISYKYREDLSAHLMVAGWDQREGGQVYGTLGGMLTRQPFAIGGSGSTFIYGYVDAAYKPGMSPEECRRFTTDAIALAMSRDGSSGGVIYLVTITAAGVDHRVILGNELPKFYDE

Plasmodium falciparum [14] = assay: Antiplasmodial activity against sorbitol synchronized ring stage Plasmodium falciparum 3D7 assessed as reduction in parasitemia incubated for 72 hrs by Syto-61 staining dye based flow cytometry analysis; format: functional; conditions: read-out: LD50 (the source's name); outline: as §2
Plasmodium falciparum [15] = assay: Inhibition of proteasome in Plasmodium falciparum trophozoite stage transfected with GFP-DD assessed as reduction in GFP-DD fusion protein degradation at 0.02 to 0.5 uM incubated for 3 hrs in absence of Shield-1 by Western blot analysis; conditions: dose 0.02-0.5 µM
Outline: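 GFP-DD reporter parasites were held in Shield-1 for 24 h, washed out, then treated as trophozoites (5% hematocrit, 5% parasitemia) with compound for 3 h at 37°C. […] Representative of four independent experiments.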

Plasmodium falciparum [16] = assay: Antiplasmodial activity against DHA-sensitive and sorbitol synchronized ring stage forms of Plasmodium falciparum Cam3.II^rev expressing K13 wild-type genotype assessed as reduction in parasitemia incubated for 3 hrs by pulse exposure based Syto-61 staining dye based flow cytometry analysis; format: functional; conditions: read-out: LD50 (the source's name); outline: as §4
[17] = Inhibition of Plasmodium falciparum 20S proteasome beta 1 subunit caspase-like activity using fluorogenic peptide Ac-nLPnLD-AMC as substrate in presence of PA28alpha incubated for 1 to 2 hrs by fluorescence microplate reader assay
[18] = target: T4, Proteasome Macropain subunit MB1 (Homo sapiens) (UniProt P28074); assay: Inhibition of human 20S constitutive proteasome beta 5 subunit assessed as inhibition of BMV037 probe labeling at 1 to 10 uM incubated for 1 hr by SDS-PAGE analysis; conditions: dose 1-10 µM; outline: as §3
T4 sequence (whole entry): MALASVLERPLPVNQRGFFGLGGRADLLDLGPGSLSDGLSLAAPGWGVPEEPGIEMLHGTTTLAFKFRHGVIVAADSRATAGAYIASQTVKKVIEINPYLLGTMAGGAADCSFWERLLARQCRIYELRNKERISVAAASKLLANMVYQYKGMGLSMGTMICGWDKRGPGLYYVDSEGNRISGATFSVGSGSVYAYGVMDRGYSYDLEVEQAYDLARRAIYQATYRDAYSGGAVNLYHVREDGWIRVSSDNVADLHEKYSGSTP

[19] = target: T5, Proteasome subunit beta type-7 (Homo sapiens, UniProt Q99436); assay: Inhibition of human 20S constitutive proteasome beta 2 subunit trypsin-like activity using fluorogenic peptide Ac-WLR-AMC as substrate in presence of PA28alpha incubated for 1 to 2 hrs by fluorescence microplate reader assay
T5 sequence (Q99436 whole entry): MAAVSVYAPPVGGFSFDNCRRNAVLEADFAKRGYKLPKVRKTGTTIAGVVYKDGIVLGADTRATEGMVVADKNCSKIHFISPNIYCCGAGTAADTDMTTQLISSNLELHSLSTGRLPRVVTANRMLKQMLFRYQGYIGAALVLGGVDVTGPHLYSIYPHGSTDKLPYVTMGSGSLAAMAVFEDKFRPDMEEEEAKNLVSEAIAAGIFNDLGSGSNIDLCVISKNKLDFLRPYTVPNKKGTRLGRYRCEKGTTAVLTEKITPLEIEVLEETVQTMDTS

[20] = tested on: Plasmodium falciparum 3D7; assay: Inhibition of 20S proteasome beta 5 subunit in bortezomib-resistant Plasmodium falciparum 3D7 assessed as inhibition of BMV037 probe labeling at 1 to 10 uM incubated for 1 hr by SDS-PAGE analysis; conditions: dose 1-10 µM
[21] = target: T6, Proteasome subunit beta type-10 (Homo sapiens, UniProt P40306); assay: Inhibition of human 20S immunoproteasome beta 2 subunit trypsin-like activity using fluorogenic peptide Ac-WLR-AMC as substrate in presence of PA28alpha incubated for 1 to 2 hrs by fluorescence microplate reader assay
T6 sequence (P40306 whole entry): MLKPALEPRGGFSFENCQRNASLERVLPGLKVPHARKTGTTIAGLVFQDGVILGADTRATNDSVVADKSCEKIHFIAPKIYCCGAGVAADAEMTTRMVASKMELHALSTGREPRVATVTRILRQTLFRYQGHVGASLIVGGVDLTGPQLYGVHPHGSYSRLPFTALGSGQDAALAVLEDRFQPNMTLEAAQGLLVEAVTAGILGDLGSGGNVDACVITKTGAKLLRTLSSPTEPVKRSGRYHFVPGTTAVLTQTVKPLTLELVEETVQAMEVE

[22] = target: T7, Proteasome subunit beta type-8 (Homo sapiens, UniProt P28062); assay: Inhibition of human 20S immunoproteasome beta 5 subunit chymotrypsin-like activity using fluorogenic peptide Ac-WLA-AMC as substrate in presence of PA28alpha incubated for 1 to 2 hrs by fluorescence microplate reader assay
T7 sequence (P28062 whole entry): T1 sequence (whole entry)

[23] = target: T8, Proteasome subunit beta type-6 (Homo sapiens, UniProt P28072); assay: Inhibition of human 20S constitutive proteasome beta 1 subunit caspase-like activity using fluorogenic peptide Ac-nLPnLD-AMC as substrate in presence of PA28alpha incubated for 1 to 2 hrs by fluorescence microplate reader assay
T8 sequence (P28072 whole entry): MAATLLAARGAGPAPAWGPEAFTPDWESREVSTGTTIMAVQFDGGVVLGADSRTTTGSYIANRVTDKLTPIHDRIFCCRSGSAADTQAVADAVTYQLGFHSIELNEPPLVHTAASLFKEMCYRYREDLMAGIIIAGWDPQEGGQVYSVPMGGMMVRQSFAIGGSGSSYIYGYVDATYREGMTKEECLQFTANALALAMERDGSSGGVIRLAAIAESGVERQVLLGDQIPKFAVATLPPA

[24] = target: T9, Proteasome subunit beta type-9 (Homo sapiens, UniProt P28065); assay: Inhibition of human 20S immunoproteasome beta 1 subunit caspase-like activity using fluorogenic peptide Ac-nLPnLD-AMC as substrate in presence of PA28alpha incubated for 1 to 2 hrs by fluorescence microplate reader assay
T9 sequence (P28065 whole entry): T3 sequence (whole entry)

[25] = Selectivity index, ratio of LD50 for cytotoxicity against human HepG2 cells to LD50 for antiplasmodial activity against Plasmodium falciparum 3D7 sorbitol-treated ring stage; format: toxicity, cell-based; conditions: read-out: Selectivity Index
[26] = target: T10, Proteasome Macropain subunit MB1 (Homo sapiens, UniProt P28074); assay: Inhibition of human 20S constitutive proteasome beta 5 subunit chymotrypsin-like activity using fluorogenic peptide Ac-WLA-AMC as substrate in presence of PA28alpha incubated for 1 to 2 hrs by fluorescence microplate reader assay
T10 sequence (P28074 whole entry): T4 sequence (whole entry)

With CC(C)C[C@H](NC(=O)[C@H](CCc1ccccc1)NC(=O)CN1CCOCC1)C(=O)N[C@@H](Cc1ccccc1)C(=O)N[C@@H](CC(C)C)C(=O)[C@@]1(C)CO1 the inhibition (Plasmodium falciparum [1]) was “Active”, the inhibition (Plasmodium falciparum [2]) was “inactive” and the inhibition (Plasmodium falciparum [3]) was “Active”.

In the case of CC(C)C[C@H](NC(=O)[C@H](Cc1ccccc1)NC(=O)c1cnccn1)B(O)O [BORTEZOMIB], the inhibition [4] is reported as “Active”, the inhibition [5] is reported as “Active” and the LC50 (Plasmodium falciparum [6]) is reported as 1100 nM. The IC50 [7] was 1600 nM, the LC50 (Plasmodium falciparum [8]) was 1300 nM and the inhibition [9] was “Active”. The LC50 (Plasmodium falciparum [10]) was 120 nM, the inhibition [11] was “Active” and the IC50 [12] was 53 nM. The inhibition [13] was “Active”, the LC50 (Plasmodium falciparum [14]) was 60 nM and the inhibition (Plasmodium falciparum [15]) was “Active”. The LC50 (Plasmodium falciparum [16]) was 180 nM, the IC50 [17] was 320 nM and the inhibition [18] was “Active”.

For CC(=O)N1CCC[C@H]1C(=O)N[C@@H](C)C(=O)N[C@@H](CC(C)C)B(O)O, the IC50 [19] was over 10000 nM, the inhibition [20] was “inactive” and the IC50 [21] was over 10000 nM. The IC50 [7] was over 10000 nM, the IC50 [22] was 63 nM and the IC50 [23] was 320 nM. For the same compound, the IC50 [24] was 13 nM, the LC50 (Plasmodium falciparum [10]) was 1500 nM and the IC50 [12] was 2900 nM. For the same compound, the LC50 (Plasmodium falciparum [14]) was 160 nM, the LC50 (Plasmodium falciparum [16]) was 1800 nM and the IC50 [17] was 3000 nM. For the same compound, the selectivity ratio [25] was 15 and the IC50 [26] was 97 nM.
